Published values pooled from the literature.
Each line is one published result; the experiments were not run side by side.
Target: Mitogen-activated protein kinase 4 (MAPK4, Homo sapiens, UniProt P31152)

Structure (SMILES)	test	conditions	remaining binding [%]
CN(C)c1nccc(-c2cnc3ncccn23)n1	binding	1 µM	98
O=C(NCCCN1CCOCC1)c1ccc(Nc2nccc(-c3cc4ccccc4s3)n2)cc1	binding, competition with immobilised ligand	1 µM	88
c1cnn2ncc(-c3ccnc(N4CCC45COC5)n3)c2c1	binding	1 µM	83
c1cncc(-c2cccc(Nc3nccc(NC4CCCCC4)n3)c2)c1	binding, competition with immobilised ligand	10 µM	95
CO[C@H]1CC[C@H](CNc2ccc(S(=O)(=O)NC(=O)c3ccc(N4CCN(CC5=C(c6ccc(Cl)cc6)CC(C)(C)CC5)CC4)cc3Oc3cnc4[nH]ccc4c3)cc2[N+](=O)[O-])CC1	cell-free assay, competition with immobilised ligand	1 µM	100
N[C@H]1CCN(c2nccc(-c3cnn4ncccc34)n2)C1	binding	1 µM	100
O=C(NCC1CCOCC1)c1n[nH]cc1NC(=O)c1c(F)cccc1F	binding, competition with immobilised ligand	1 µM	99
COc1ncc2cc3ccccc3nc2c1C#N	cell-free assay, competition with immobilised ligand	5 µM	100
COc1cnc(Nc2cccc(S(N)(=O)=O)c2)nc1N1CCN(c2ccccc2)CC1	binding, competition with immobilised ligand	1 µM	96
COc1ccnn2ncc(-c3ccnc(N(C)C)n3)c12	binding	1 µM	100
COc1cnc(Nc2cccc(S(N)(=O)=O)c2)nc1N1CCN(c2ccccc2)C(=O)C1	binding, competition with immobilised ligand	1 µM	99
Cn1nc(C(F)(F)F)cc1-c1cnc(N2CCc3cc(S(=O)(=O)Nc4c(F)cc(Cl)cc4F)cc(N4CCCC4=O)c32)nc1	cell-free assay, competition with immobilised ligand	1 µM	100
O=C(c1ccc(Nc2nccc(-c3cc4ccccc4s3)n2)cc1)N1CCC(N2CCCC2)CC1	binding, competition with immobilised ligand	1 µM	74
O=C1NC(c2ccccn2)Sc2ccccc21 (stereo not drawn)	cell-free assay, competition with immobilised ligand	1 µM	86
CC1CCCN1c1nccc(-c2cnn3ncccc23)n1 (stereo not drawn)	binding	1 µM	100
CCCOc1ccc([C@H]2[C@H](C(=O)O)[C@@H](c3ccc4c(c3)OCO4)CN2CC(=O)Nc2c(CC)cccc2CC)cc1	cell-free assay, competition with immobilised ligand	1 µM	93
FC(F)(F)Oc1cccc(-c2cnc3ccc(-c4ccncc4)nn23)c1	cell-free assay, competition with immobilised ligand	5 µM	100
O=C(Nc1ccc(Oc2ccc(F)cc2)cc1)N1CCc2ncccc2[C@H]1c1ccc(F)cc1	cell-free assay, competition with immobilised ligand	1 µM	95
C[C@@H]1CCN(c2nccc(-c3cnn4ncccc34)n2)C1	binding	1 µM	100
O=C(NCCCN1CCOCC1)c1ccc(Nc2ncc(Cl)c(-c3ccc(Cl)s3)n2)cc1	binding, competition with immobilised ligand	1 µM	1.4
CCS(=O)(=O)c1cc2cc(C[C@](O)(CC(C)(C)c3ccc(F)cc3C(N)=O)C(F)(F)F)[nH]c2cn1	cell-free assay, competition with immobilised ligand	1 µM	100
